Results reported in article PMC6706283 (Bioorganic & medicinal chemistry, 2019).
Entries after “also recorded” stand apart in the source; their conditions may differ. Read-outs that look alike come from different tables or passages of the source. One block for each compound: values may come before it.

Key:
[1] = system: human washed platelets; assay: human platelet aggregation assay; type: cell-based; details: parmodulin 10 μM, SFLLRN-NH2 1.5 μM
Procedure, shortened: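 Washed human platelets were incubated with test compound (10 µM), then stimulated with PAR1/2 agonist SFLLRN-NH2 (1.5 µM). Aggregation traces were recorded against DMSO vehicle control traces.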

[2] = molecular target: SERT (serotonin transporter) (Homo sapiens, UniProt P31645); assay: PDSP radioligand binding, SERT; details: read-out: mean % inhibition of binding, SERT
SERT (serotonin transporter), sequence (P31645 whole entry, species assumed): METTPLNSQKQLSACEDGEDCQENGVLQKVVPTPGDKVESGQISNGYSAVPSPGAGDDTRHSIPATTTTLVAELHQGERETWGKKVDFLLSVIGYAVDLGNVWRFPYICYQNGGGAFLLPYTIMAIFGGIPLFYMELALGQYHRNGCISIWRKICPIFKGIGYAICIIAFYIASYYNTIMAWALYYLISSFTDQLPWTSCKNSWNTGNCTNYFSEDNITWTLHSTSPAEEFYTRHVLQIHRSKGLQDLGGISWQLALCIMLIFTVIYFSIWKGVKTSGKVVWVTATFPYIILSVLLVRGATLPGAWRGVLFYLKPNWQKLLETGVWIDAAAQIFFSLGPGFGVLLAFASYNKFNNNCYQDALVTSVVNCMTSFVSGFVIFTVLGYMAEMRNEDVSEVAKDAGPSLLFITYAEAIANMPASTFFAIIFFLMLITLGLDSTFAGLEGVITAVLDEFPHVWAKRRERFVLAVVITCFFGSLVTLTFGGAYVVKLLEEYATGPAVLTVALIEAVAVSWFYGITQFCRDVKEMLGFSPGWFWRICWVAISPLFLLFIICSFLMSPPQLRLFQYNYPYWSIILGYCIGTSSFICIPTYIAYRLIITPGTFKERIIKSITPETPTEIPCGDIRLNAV

[3] = molecular target: T1, PAR2 (Homo sapiens, UniProt P55085); assay: PAR2; type: cell-based; details: parmodulins 10 μM, vorapaxar 0.316 μM; SLIGKV-NH2 3.16 μM
T1 sequence (P55085 26-397): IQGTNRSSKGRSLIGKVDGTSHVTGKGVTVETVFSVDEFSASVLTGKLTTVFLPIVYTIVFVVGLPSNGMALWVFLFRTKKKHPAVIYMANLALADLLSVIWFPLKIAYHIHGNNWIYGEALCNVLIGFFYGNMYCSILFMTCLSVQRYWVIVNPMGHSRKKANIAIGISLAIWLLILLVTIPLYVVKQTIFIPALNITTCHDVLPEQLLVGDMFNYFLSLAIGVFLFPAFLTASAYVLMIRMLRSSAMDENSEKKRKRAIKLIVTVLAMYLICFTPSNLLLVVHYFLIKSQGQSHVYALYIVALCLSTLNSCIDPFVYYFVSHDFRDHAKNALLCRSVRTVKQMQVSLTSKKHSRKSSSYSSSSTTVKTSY
Procedure, shortened: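 Intracellular Ca2+ mobilization assay in EA.hy926 endothelial cells. Cells were pretreated with test compound (10 µM) or reference antagonist (0.316 µM), then stimulated with PAR2 agonist SLIGKV-NH2 (3.16 µM). A parallel run stimulated with PAR1 agonist TFLLRN-NH2 at 3.16 µM.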

[4] = system: tissue factor (TF) mRNA; assay: qPCR assay of TNF-α induced tissue factor expression in HUVEC; type: cell-based, human; details: 10 μM, TNF-α 25 ng/mL added at 1 h, mRNA at 4 h
Procedure, shortened: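 HUVEC were treated with test compound (10 µM) at t = 0 and TNF-α (25 ng/mL) at t = 1 h. Tissue factor mRNA was quantified by qPCR at t = 4 h, n = 3. Analysis by one-way ANOVA with Bonferroni multiple-comparisons test.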

[5] = human liver microsome stability; type: in vitro ADME; details: 1 h
[6] = after 5 h; cited from earlier work
[7] = molecular target: 5HT-5A (5-hydroxytryptamine receptor) (Homo sapiens, UniProt P47898); assay: PDSP radioligand binding, 5HT-5A; details: read-out: mean % inhibition of binding, 5HT-5A
5HT-5A (5-hydroxytryptamine receptor), sequence (P47898 whole entry, species assumed): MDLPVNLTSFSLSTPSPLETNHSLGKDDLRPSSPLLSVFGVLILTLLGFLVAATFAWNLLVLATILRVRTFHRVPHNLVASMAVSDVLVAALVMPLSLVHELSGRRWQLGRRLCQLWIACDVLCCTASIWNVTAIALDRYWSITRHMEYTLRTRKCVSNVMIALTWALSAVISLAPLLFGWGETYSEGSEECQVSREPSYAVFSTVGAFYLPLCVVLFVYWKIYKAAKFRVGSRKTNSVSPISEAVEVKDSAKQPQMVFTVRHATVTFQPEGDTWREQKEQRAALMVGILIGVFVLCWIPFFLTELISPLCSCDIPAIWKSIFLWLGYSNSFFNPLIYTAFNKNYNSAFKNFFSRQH

[8] = molecular target: T2, PAR1 (Homo sapiens, UniProt P25116); type: cell-based; details: increasing concentrations of antagonist
T2 sequence (P25116 22-425): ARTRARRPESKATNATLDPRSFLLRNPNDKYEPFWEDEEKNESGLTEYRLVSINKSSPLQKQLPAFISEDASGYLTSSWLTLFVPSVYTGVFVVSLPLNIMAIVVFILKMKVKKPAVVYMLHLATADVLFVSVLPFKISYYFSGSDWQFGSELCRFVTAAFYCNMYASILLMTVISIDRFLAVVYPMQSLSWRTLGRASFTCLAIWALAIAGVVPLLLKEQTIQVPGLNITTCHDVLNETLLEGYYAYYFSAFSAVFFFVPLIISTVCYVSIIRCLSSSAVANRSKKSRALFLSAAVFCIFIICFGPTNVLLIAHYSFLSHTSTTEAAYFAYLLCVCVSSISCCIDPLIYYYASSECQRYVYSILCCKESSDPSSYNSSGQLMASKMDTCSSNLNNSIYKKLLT
Procedure, shortened: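 EA.hy926 endothelial cells; Ca2+ mobilization concentration-response curves for PAR1 agonist TFLLRN-NH2 were recorded at several increasing concentrations of test compound. Agonist efficacy was compared across antagonist levels.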

[9] = system: hepG2 cells; assay: cytotoxicity in hepG2 cells; type: cell-based; details: human hepG2 cells
[10] = molecular target: T2, PAR1; assay: intracellular calcium mobilization; type: cell-based; details: for activity in the iCa2+ assay (in words): EA.hy926 cells, TFLLRN-NH2
Procedure, shortened: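 Adherent EA.hy926 endothelial cells in 96-well plates; intracellular Ca2+ mobilization triggered by PAR1 tethered-ligand peptide TFLLRN-NH2 (5 µM). Single-point screen: test compound at 10 µM, % inhibition from n = 4 wells unless noted, with SEM. IC50: 3 wells per concentration, curves fitted by 4-variable non-linear regression. Summary IC50 is the average of independent assays. Selectivity run used agonist at 3.16 µM.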

[11] = cited from earlier work
[12] = molecular target: T2, PAR1; details: cited from earlier work
[13] = system: platelets; details: cited from earlier work

inhibition at 10 µM [2]: -44%
PAR2 activity? [3]: None observed
Microsomal stability [5]: 99% (1 h, human)
SMILES: CCCC(=O)Nc1cccc(NC(=O)c2ccccc2Br)c1 [ML161]
inhibition of platelet aggregation [1]: Complete inhibition
effect on TNF-α induced TF expression (mRNA) [4]: blocked the ~3-fold increase in TF expression
stability in mouse plasma, % remaining [6]: 2%

inhibition at 10 µM [7]: -31%
effect on the efficacy of the PAR1 agonist TFLLRN-NH2 [8]: reduction in efficacy
inhibition at 10 µM [2]: -44%
PAR2 activity? [3]: None observed
SMILES: O=C(Nc1cccc(NC(=O)c2ccccc2Br)c1)c1cnco1 [NRD-21, N-[3-(2-bromobenzamido)phenyl]-1,3-oxazole-5-carboxamide]
inhibition of platelet aggregation [1]: Complete inhibition
Cytotoxicity (CC50) [9]: no measurable toxicity
activity in the iCa2+ assay (in words) ([10]; listed as 38): very good inhibition; also recorded: much better efficacy than 39
effect on TNF-α induced TF expression (mRNA) [4]: below baseline levels

SMILES: CC(C)CC(=O)Nc1cccc(NC(=O)c2ccccc2Br)c1 [compound 2]
solubility in water with 1% DMSO [11]: 9 µM
activity in the endothelial iCa2+ assay (in words) ([12]; EA.hy926 cells): mediocre inhibition
stability in mouse plasma, % remaining [6]: 65%
inhibition in the platelet P-selectin assay (in words) [13]: equipotent to ML161

activity in the iCa2+ assay (in words) [10]: moderate inhibition
SMILES: O=C(Nc1cccc(NC(=O)C2CCCC2)c1)c1ccccc1Br [compound 3]

SMILES: CCCCNc1cccc(NC(=O)c2ccccc2Br)c1 [compound 5]
activity in the iCa2+ assay (in words) ([12]; as previously reported): very good activity

activity in the iCa2+ assay (in words) [10]: weak efficacy
SMILES: CCC(C)C(=O)Nc1cccc(NC(=O)c2ccccc2Br)c1 (centres unmarked) [compound 7]

activity in the iCa2+ assay (in words) [10]: decreased activity
SMILES: CCC(=O)Nc1cccc(NC(=O)c2ccccc2Br)c1 [compound 8]

activity in the iCa2+ assay (in words) [10]: decreased efficacy and/or potency
SMILES: CCCCC(=O)Nc1cccc(NC(=O)c2ccccc2Br)c1 [compound 10]

activity in the iCa2+ assay (in words) [10]: decreased efficacy and/or potency
SMILES: C#CCCC(=O)Nc1cccc(NC(=O)c2ccccc2Br)c1 [compound 11]

activity in the iCa2+ assay (in words) [10]: moderate activity
SMILES: CCCCOc1cccc(NC(=O)c2ccccc2Br)c1 [compound 24]

activity in the iCa2+ assay (in words) [10]: complete loss of activity
SMILES: CN(C)CC(=O)Nc1cccc(NC(=O)c2ccccc2Br)c1 [compound 25]

activity in the iCa2+ assay (in words) [10]: weak activity
SMILES: CCCN(CCC)c1cccc(NC(=O)c2ccccc2Br)c1 [compound 26]

activity in the iCa2+ assay (in words) [10]: weak activity
SMILES: COCCNc1cccc(NC(=O)c2ccccc2Br)c1 [compound 27]

activity in the iCa2+ assay (in words) [10]: steep drop in efficacy
SMILES: CCCNCc1cccc(NC(=O)c2ccccc2Br)c1 [compound 28]

activity in the iCa2+ assay (in words) [10]: evidence of activation
SMILES: O=C(Nc1cccc(NC2CCCC2)c1)c1ccccc1Br [compound 29]

activity in the iCa2+ assay (in words) [10]: evidence of activation
SMILES: O=C(Nc1cccc(N2CCCC2)c1)c1ccccc1Br [compound 30]

activity in the iCa2+ assay (in words) [10]: only modest inhibition
SMILES: O=C(Nc1cccc(NC(=O)C2CCCO2)c1)c1ccccc1Br (centres unmarked) [compound 36]

activity in the iCa2+ assay (in words) [10]: only modest inhibition
SMILES: O=C(Nc1cccc(NC(=O)C2CCOC2)c1)c1ccccc1Br (centres unmarked) [compound 37]

activity in the iCa2+ assay (in words) [10]: very good inhibition
inhibition of PAR1 ([10]; selectivity study: parmodulin 10 μM, TFLLRN-NH2 3.16 μM): less than 75%
SMILES: O=C(Nc1cccc(NC(=O)c2ccccc2Br)c1)c1cocn1 [compound 39]
